Source: PubChem (several laboratories)
Rows were chosen to be rich in hits. Some 2.2% of all compounds tested hit in one or more screens of this group.
FGF22 binding = FGF22 (human) thermal shift binding; recombinant FGF22 thermal shift, SYPRO orange fluorescence; percent of sucrose octasulfate shift, DMSO zero; activity (Tm shift, normalised), % at 9.99 µM; 1.5% of 340,000 active; AID 651658;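 active = mean Tm shift, scaled 0 neutral to 100 positive control, at about 1.3% or above, every replicate too, limit read from the data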
Target sequence (Q9HCT0 whole entry, looked up): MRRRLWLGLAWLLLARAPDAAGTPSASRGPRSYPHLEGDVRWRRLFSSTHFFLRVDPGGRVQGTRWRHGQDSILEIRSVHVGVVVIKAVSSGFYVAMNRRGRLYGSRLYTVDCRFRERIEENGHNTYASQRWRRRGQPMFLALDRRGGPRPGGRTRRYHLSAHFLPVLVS
Jurkat NFkB inh = lowers PMA/ionomycin-induced NF-kB signal in Jurkat cells; PMA/ionomycin-induced NF-kB luciferase reporter, luminescence; inhibition, % at 4 µM; 0.53% of 330,000 active; AID 435003; in the data active = inhibition above about 50%
697 NFkB inh = lowers PMA/ionomycin-induced NF-kB signal in 697 B cells; 0.33% of 330,000 active; inhibition, % at 4 µM; AID 435022; 697 B-cell NF-kB luciferase reporter, 16 h; in the data active = inhibition above about 35%
NR2E3 ag-1 = agonists of human NR2E3 nuclear receptor; Q9Y5X4; CHO-S Gal4-NCOR/VP16-NR2E3 two-hybrid, luciferase; inhibition of corepressor binding, % at 3.98 µM; 0.35% of 360,000 active; AID 602229;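 active = inhibition above the mean of all tested compounds plus 3 SD, cut at about 70% in these data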;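 also: 0% = DMSO with NR2E3 transfected cells and 100% = cells lacking NR2E3 construct; higher means lower luciferase signal from less NR2E3 corepressor binding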
Target sequence (Q9Y5X4 whole entry, looked up, the tested form may be a part): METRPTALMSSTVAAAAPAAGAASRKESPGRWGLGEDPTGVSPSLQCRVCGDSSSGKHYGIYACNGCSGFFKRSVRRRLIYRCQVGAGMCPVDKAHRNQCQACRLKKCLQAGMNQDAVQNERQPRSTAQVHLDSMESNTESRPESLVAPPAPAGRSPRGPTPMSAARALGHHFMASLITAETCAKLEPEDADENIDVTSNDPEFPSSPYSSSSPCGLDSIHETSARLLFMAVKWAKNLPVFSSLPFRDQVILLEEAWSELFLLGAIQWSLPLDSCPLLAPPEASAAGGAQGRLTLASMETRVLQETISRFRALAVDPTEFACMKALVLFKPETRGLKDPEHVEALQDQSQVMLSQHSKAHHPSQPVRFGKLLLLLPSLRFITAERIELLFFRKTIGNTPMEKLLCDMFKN
NR2E3 ag-2 = activates human photoreceptor nuclear receptor NR2E3 | inhibition of corepressor binding, % at 4.78 µM | GST-NR2E3/biotin-RetCOR TR-FRET, 1536-well | 0.12% of 320,000 active;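 active = percent inhibition above the cutoff of mean plus 3 SD of all tested compounds, set per screening campaign, cut at about 20% in these data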;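 also: 0% = DMSO wells and 100% = biotin wells as full block of FRET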
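Format: 1536-well format; test system: GST-NR2E3 and biotin-RetCOR proteins; read-out basis: percent inhibition of TR-FRET ratio; timing: 5 h incubation at 4 °C; detection: time-resolved FRET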
miR122 inh = inhibitors of miR-122 in Huh7 cells; activation (reporter increase), % at 12.5 µM; Huh7 miR-122 Renilla luciferase sensor, 48 h; neutral wells = 0, positive control = 100; 0.3% of 340,000 active;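 active = mean replicate activation score at least 90 and every replicate individually at or above 90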;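 also: higher luciferase means less miR-122 activity so hits act as miR-122 inhibitors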
* marks the source's active call; other numbers are inactive results; · = no result shown; [ ] = another dose, or the depositor's remark.

SMILES	FGF22 binding	Jurkat NFkB inh	697 NFkB inh	NR2E3 ag-1	NR2E3 ag-2	miR122 inh
COc1ccc(C(=O)C2CCCN(C(=O)c3ccccc3C(C)=O)C2)cc1F (configuration not stated)	0	-11	-10	5	-1	·
N#Cc1ccc(-c2ccc3c(c2)[C@@H]2[C@@H](CCN2C(=O)c2ccccc2F)[C@H](CO)N3)cc1	0	·	·	·	·	-3[16.7 µM]
CN(C)S(=O)(=O)c1cccc(NC(=O)COC(=O)/C=C/c2ccc(Br)o2)c1	0	7	18	-12	-1	1
O=C(CC1C(=O)NCCN1Cc1ccc(-c2ccccc2)cc1)NCC1CC1 (configuration not stated)	44*	15	-7	4	5	·
C(=N\NC1=Nc2cccc3cccc1c23)/c1ccccn1	0	·	·	-24	·	·
COC(=O)c1ccc(/C=N/NC(=O)c2ccccc2Cl)cc1	·	-10	-5	-6	3	·
O=C(N[C@H]1C=C[C@H](CC(=O)N2CCc3ccccc3C2)O[C@H]1CO)C1CCC1	0	·	·	·	·	·
COc1ccc(-c2cccc(NS(=O)(=O)c3cc([N+](=O)[O-])ccc3C)c2)nn1	-1	9	-17	10	-1	135*
CCC(=O)N(c1ccc(C(=O)O)cc1)c1nc(-c2ccc(OC)cc2)c(C)s1	44*	-5	-11	-14	2	9
Cc1nn(C)cc1C(C(=O)NC1CCCCC1)N(CCc1ccccc1)C(=O)c1cnccn1 (configuration not stated)	43*	-12	6	-10	4	-1
C/C=C/c1ccc2c(c1)O[C@H](CN(C)C(=O)Cc1ccccc1)[C@H](C)CN([C@@H](C)CO)S2(=O)=O	1	·	·	·	·	-11[16.7 µM]
CC(=O)c1cccc(NC(=O)c2cc(C(C)C)on2)c1	0	-99	-85	-76	-3	-6
Cc1[nH][nH]c(=O)c1C=NCc1ccc(Cl)cc1	43*	2	4	-26	-4	6
CO[C@@H]1CN(C)C(=O)c2cc(NC(=O)NC(C)C)ccc2OC[C@H](C)NC[C@H]1C	·	·	·	·	·	-3[16.7 µM]
N#CC1(Nc2cccc(Cl)c2)CCCC1	43*	·	·	-8	·	1
CC(O)[C@H]1CN=C(N)N1CCc1cc(C(F)(F)F)cc(C(F)(F)F)c1 (some centres not stated)	0	-5	8	-27	1	-6
Cc1ccc2nc(CSc3nnc(-c4ccco4)n3-c3ccccc3)cc(=O)n2c1	·	3	9	10	2	1
CCOc1ccccc1NC(=O)NCc1cccnc1	43*	-4	-29	-14	2	0
CN(Cc1c(C(=O)N/N=C/c2ccccc2)nnn1-c1nonc1N)c1ccccc1	0	12	-24	-41	1	0
NC(=O)COC(=O)/C=C/c1cccc(Br)c1	43*	9	24	-5	-1	·
CSc1ncccc1C(=O)OC(C)C(=O)Nc1ccc2c(c1)OCCO2 (configuration not stated)	0	·	·	4	·	-4
O=C(C[C@H]1C=C[C@@H](NC(=O)C2CCC2)[C@@H](CO)O1)NCc1ccncc1	0	·	·	·	·	·
Cc1ccc(NC(=S)NN2CCN(C)CC2)c(C)c1	43*	-6	-9	-3	0	·
COc1ccc(S(=O)(=O)c2nnn(-c3cccc(OC)c3)c2N)cc1	0	-1	-7	-14	1	·
Cc1cccn2c(=O)c(C=O)c(Sc3ncccn3)nc12	43*	5	9	-17	4	·
SMILES	FGF22 binding	Jurkat NFkB inh	697 NFkB inh	NR2E3 ag-1	NR2E3 ag-2	miR122 inh
N#Cc1cnn2c1nc(N1CCCCC1)c1ccccc12	·	16	27	16	0	134*
CC(C)(C)c1cnnn1-c1ccc(/C=N/Nc2ccc([N+](=O)[O-])cc2)cc1	43*	-18	-10	-20	-1	·
Cc1cc(-c2nnc(SCC(=O)c3ccc(Cl)cc3)o2)no1	44*	10	3	16	2	3
NNC(=O)c1nc[nH]c1C(=O)Nc1ccccn1	43*	1	-3	-11	3	·
COc1ccc(Cc2c(C(C)(C)C)nc3c(C)cc(Br)cn23)c(C)c1	44*	·	·	-3	·	0
CC(=O)NC(c1cccs1)c1cc(F)c2cccnc2c1O (configuration not stated)	43*	38	-24	-68	1	·
C[C@@H]1CN([C@@H](C)CO)C(=O)c2cc(-c3cccnc3)cnc2O[C@H]1CN(C)C(=O)Nc1ccccc1	0	·	·	·	·	0[16.7 µM]
O=C(CCN1C(=O)/C(=C/c2ccccc2Cl)SC1=S)Nc1cccnc1	0	4	9	-2	0	-8
O=C(Cc1ccc(Cl)cc1)Nc1ncc([N+](=O)[O-])s1	42	·	·	-37	·	·
CNC[C@H]1Oc2c(NC(=O)C3CCCCC3)cccc2C(=O)N([C@H](C)CO)C[C@H]1C	0	·	·	·	·	-8[16.7 µM]
CC1CCCC(C)N1C(=O)COC(=O)CCC(=O)c1ccc(F)cc1 (configuration not stated)	0	13	23	-1	·	·
CC(C)NC(=O)COC(=O)c1ccc(NS(=O)(=O)c2ccc3c(c2)OCCO3)cc1	·	3	14	-2	-4	280*
CSc1nsc(SCC(=O)Nc2nc3ccccc3s2)n1	44*	14	4	-24	5	0
CCOC(=O)c1csc(NC(=O)c2ccc(OCC)cc2)n1	43*	28	-9	-99	1	·
C[C@H]1CN([C@@H](C)CO)C(=O)c2cc(NC(=O)NC3CCCCC3)ccc2O[C@@H]1CN(C)C(=O)Nc1ccccc1	0	·	·	·	·	93*[16.7 µM]
C[C@H](O)C#Cc1ccc2c(c1)O[C@@H](CN(C)C(=O)Cc1ccccn1)[C@H](C)CN([C@H](C)CO)S2(=O)=O	0	·	·	·	·	6[16.7 µM]
O=C(NCc1ccncc1)c1cccc(S(=O)(=O)Nc2ccc(F)cc2)c1	0	5	-5	13	·	91*
COCCNC(=O)[C@H]1[C@H](CO)[C@H]2Cn3c(ccc(-c4ccccc4)c3=O)[C@@H]1N2C	0	·	·	·	·	-1[16.7 µM]
Cc1nn(C)c(C)c1/C=C/C(=O)O	43*	7	-12	9	-4	-5
O=c1ccc(-c2nc3ccccc3n2Cc2ccccc2Cl)c[nH]1	43*	20	18	-3	1	1
